Consider four compounds from ChEMBL document CHEMBL4177755, “Combating Drug-Resistant Fungi with Novel Imperfectly Amphipathic Palindromic Peptides” (J Med Chem, 2018).

Series [1] relates to Lipid bilayer. Description: Binding affinity to phosphatidylcholine/cholesterol large unilamellar vesicle assessed as induction of calcein leakage at 2 to 32 uM after 15 mins by spectrofluorophotometric method. Particulars: 0.25 h. In outline: (§1)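 Large unilamellar vesicles were made from PG/CL/PE (2:1:7), PC/PE/PI/ergosterol (5:4:1:2) or PC/cholesterol (10:1), loaded with 70 mM calcein in Tris/NaCl/EDTA buffer at pH 7.4, frozen and thawed 20 times, and extruded through 100 nm filters. Free dye was removed by gel filtration, and peptide-induced calcein release was measured.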

Series [2] relates to Candida albicans. The series can be described thus: Antifungal activity against Candida albicans cgmcc 2.2086 in presence of 12.5% human heat-inactivated serum by broth dilution method. It counts as functional. On the technique in general: Broth dilution looks for growth in wells or tubes with falling amounts of substance.
The subject of series [3] is Candida albicans. The series can be described thus: Antifungal activity against Candida albicans cgmcc 2.2086 in presence of 25% human heat-inactivated serum by broth dilution method. The series is classed as functional.
Series [4] relates to Lipid bilayer. The series can be described thus: Binding affinity to phosphatidylcholine/phosphatidylethanolamine/phosphatidylinositol/ergosterol large unilamellar vesicle assessed as induction of calcein leakage at 2 to 32 uM after 15 mins by spectrofluorophotometric method. In outline:
as §1

Series [5] has as its system Candida albicans. The series can be described thus: Antifungal activity against Candida albicans cgmcc 2.2086 in presence of 50% human heat-inactivated serum by broth dilution method. The series is classed as functional.
Series [6] concerns Candida albicans. Description: Disruption of cytoplasmic membrane electrical potential in Candida albicans cgmcc 2.2086 at MFC after 800 secs by DiSC3-5 dye-based fluorescence spectrophotometric method. It counts as functional, organism-based. The gist of the method: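 Cells were loaded with the membrane potential-sensitive dye DiSC3-5, and its release on peptide treatment (various concentrations, including 1× MBC/MFC) was monitored as increasing fluorescence over 800 s.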

The test system of series [7] is RAW264.7. Description: Induction of endotoxin-neutralization in mouse RAW264.7 cells assessed as inhibition of LPS-induced TNFalpha secretion at 2 uM after 18 hrs by ELISA. It counts as functional, cell-based. In outline:
(§2)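 RAW 264.7 cells were stimulated with 50 ng/mL LPS with or without peptide at various concentrations. TNF-α in supernatants was measured by ELISA and NO by Griess reagent. Mean ± SEM of three independent experiments, compared against LPS alone.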
(In an ELISA, binding on a coated surface is turned into a signal by an enzyme label.)

Series [8] deals with Escherichia coli. The series can be described thus: Induction of cell wall permeabilization in Escherichia coli ATCC 25922 assessed as increase in NPN uptake by fluorescence spectrophotometric method. It counts as functional, organism-based. In outline: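 Log-phase cells at OD600 0.2 in 5 mM HEPES (pH 7.4, 5 mM glucose) were preloaded with 10 μM NPN for 30 min, then peptide was added. Fluorescence (ex 350/em 420 nm) was followed until it plateaued and converted to % NPN uptake against initial and maximal fluorescence. Triplicate.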

Series [9] deals with RAW264.7. Description: Immunostimulatory activity in mouse RAW264.7 cells assessed as induction of TNFalpha secretion by ELISA. The series is classed as cell-based. The gist of the method: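 RAW 264.7 macrophages were exposed to peptide at various concentrations. TNF-α in culture supernatants was measured by ELISA and NO by Griess reagent. Values are means ± SEM of three independent experiments.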

In series [10] the test system is Candida albicans. The series can be described thus: Induction of membrane damage in Candida albicans cgmcc 2.2086 assessed as membrane deformation at MFC after 1 hr by scanning electron microscopy. It counts as functional, organism-based. The gist of the method:
(§3)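 E. coli ATCC 25922 was treated at 1× MBC and C. albicans cgmcc 2.2086 at 1× MFC, each for 1 h. Untreated control cells were processed in parallel without peptide. Surface morphology was imaged by AFM and SEM, and ultrastructure by TEM.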

The test system of series [11] is Candida albicans. The series can be described thus: Induction of membrane damage in Candida albicans cgmcc 2.2086 assessed as intracellular content leakage at MFC after 1 hr by transmission electron microscopy. The series is classed as functional, organism-based. In outline: (§4)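 E. coli ATCC 25922 or C. albicans cgmcc 2.2086 were treated with peptide at 1× MBC/MFC for 1 h alongside peptide-free controls, then imaged by AFM, SEM or TEM for membrane and ultrastructural changes.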

The subject of series [12] is Escherichia coli. The series can be described thus: Antibacterial activity against Escherichia coli ATCC 25922 after 18 hrs in presence of 25% human heat-inactivated serum by broth dilution method. The settings on record: ATCC 25922, 18 h. It counts as functional.
Series [13] has as its system RAW264.7. The series can be described thus: Induction of endotoxin-neutralization in mouse RAW264.7 cells assessed as inhibition of LPS-induced nitric oxide production after 18 hrs by Griess assay. It counts as functional, cell-based. The gist of the method:
as §2

The test system of series [14] is Escherichia coli. Description: Antibacterial activity against Escherichia coli ATCC 25922 after 18 hrs in presence of 50% human heat-inactivated serum by broth dilution method. Particulars: ATCC 25922, 18 h. It counts as functional.
Series [15] has as its system Escherichia coli. Description: Bactericidal activity against Escherichia coli ATCC 25922 at MBC after 5 hrs by time-kill assay. It counts as functional. The gist of the method:
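Time-kill: E. coli ATCC 25922 or C. albicans cgmcc 2.2086 was exposed to peptide at 1× MBC/MFC. At intervals, aliquots were diluted and spread on MHA (bacteria, counted after 24 h at 37 °C) or YPDA (yeast, counted after 48 h at 28 °C). Values are means of three independent assays.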

Series [16] concerns Escherichia coli. Description: Induction of reactive oxygen species generation in Escherichia coli ATCC 25922 at 32 uM after 1 hr by DCFH-DA dye-based spectrofluorophotometric method relative to control. The series is classed as functional. In outline:
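Intracellular ROS in peptide-treated cells were compared with untreated cells; values are mean ± SEM of three independent experiments.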

Series [17] relates to Candida albicans. The series can be described thus: Fungicidal activity against fluconazole-resistant Candida albicans 56452 at 0.5 times MFC after 30 passages. The series is classed as functional, organism-based. The gist of the method:
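Resistance induction. C. albicans cultures were serially passaged by 100-fold dilution every 24 h in 2 mL RPMI 1640 containing sub-MFC peptide, and the MFC was retested at each passage. A control was passaged in RPMI 1640 alone.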

In series [18] the test system is Candida albicans. Description: Induction of membrane damage in Candida albicans cgmcc 2.2086 assessed as membrane deformation at MFC after 1 hr by atomic force microscopy. The series is classed as functional, organism-based. The gist of the method:
as §3

Series [19] concerns Lipid bilayer. Description: Binding affinity to phosphatidylglycerol/cardiolipin/phosphatidylethanolamine large unilamellar vesicle assessed as induction of calcein leakage at 32 uM after 15 mins by spectrofluorophotometric method relative to control. In outline: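 Compositions were PG/CL/PE 2:1:7 w/w/w (E. coli membrane mimic; lines 4,5) and PC/PE/PI/ergosterol 5:4:1:2 w/w/w/w (fungal membrane mimic; lines 2,3). Lipids underwent 20 freeze–thaw cycles and were extruded through 100 nm filters; free calcein was removed by gel filtration.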

Series [20] has as its system Candida albicans. Description: Induction of membrane damage in Candida albicans cgmcc 2.2086 assessed as membrane creping at MFC after 1 hr by atomic force microscopy. The series is classed as functional, organism-based. In outline:
as §3

The subject of series [21] is Candida albicans. The series can be described thus: Induction of membrane damage in Candida albicans cgmcc 2.2086 assessed as intracellular content leakage at MFC after 1 hr by scanning electron microscopy. It counts as functional, organism-based. In outline:
as §4

Series [22] can be described thus: Cytotoxicity against mouse RAW264.7 cells assessed as cell viability at 2 to 32 uM after 24 hrs by MTT assay relative to control. Particulars: read-out: Activity. It counts as cell-based. The gist of the method: (§5)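 MTT viability assay. RAW264.7 or HEK293T cells at (1.0−2.0) × 10^5 per well were exposed to a peptide concentration series for 24 h at 37 °C in 5% CO2. MTT was then added at 0.5 mg/mL final for 4 h; formazan was dissolved in DMSO and read at 570 nm. Results average three independent trials.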
A general note: Formazan colour is commonly taken as a measure of viable cells.

Series [23] in a line: Cytotoxicity against HEK293T cells assessed as cell viability at 2 to 32 uM after 24 hrs by MTT assay relative to control. The series is classed as cell-based, HEK-293T. Particulars: human, read-out: Activity. The gist of the method:
as §5

For series [24], the system named is RAW264.7. Description: Cytotoxicity against mouse RAW264.7 cells assessed as decrease in cell viability at 64 uM after 24 hrs by MTT assay relative to control. The settings on record: raw264.7, 24 h. It counts as cell-based. In outline:
as §5

Activity calls are given as the source filed them. The rule behind the calls is not given here.

The term MIC denotes the lowest concentration found to suppress growth. `CC[C@H](C)[C@H](NC(=O)CN)C(=O)NCC(=O)N[C@@H](C)C(=O)N[C@H](C(=O)N[C@@H](CC(C)C)C(=O)N[C@@H](CCCCN)C(=O)N[C@H](C(=O)N[C@@H](CC(C)C)C(=O)N[C@H](C(=O)N[C@H](C(=O)NCC(=O)N[C@@H](CC(C)C)C(=O)N1CCC[C@H]1C(=O)N[C@@H](C)C(=O)N[C@@H](CC(C)C)C(=O)N[C@H](C(=O)N[C@@H](CO)C(=O)N[C@@H](Cc1c[nH]c2ccccc12)C(=O)N[C@H](C(=O)N[C@@H](CCCCN)C(=O)N[C@@H](CCCNC(=N)N)C(=O)N[C@@H](CCCCN)C(=O)N[C@@H](CCCNC(=N)N)C(=O)N[C@@H](CCC(N)=O)C(=O)N[C@@H](CCC(N)=O)C(N)=O)[C@@H](C)CC)[C@@H](C)CC)[C@@H](C)O)[C@@H](C)O)C(C)C)C(C)C` [MELITTIN]: the outcome in series [1] was Active. Moreover, the minimal inhibitory concentration (MIC) in series [2] came to 32 µM; in series [3] it was 32 µM; in series [5], 64 µM. Moreover, the result in series [4] and in series [6] was Active.

As for H-RRIRIIIRIRR-NH2, in series [7], the inhibition entry is “Active”. The Activity result in series [8] is “Dose-dependent effect”; in series [9], “Non-Toxic”; in [1] it was “Not Active”; in series [15], greater than 99.99%; in [19] it was 63%. Besides, the outcome in series [10], in series [11], in series [17], in series [18], in [20] and in [21] was Active. For the same compound, the MIC in series [12] is 4 µM; in series [2], 2 µM; in [3] it was 4 µM; in [14], 8 µM; in series [5], 8 µM. In series [13], the inhibition result was “Dose-dependent effect”. In addition, the “fold change (FC)” value in series [16] is 2.

H-RWWRRWRRWWR-NH2: the viability at 24 h, up to 32 µM in series [22] and in series [23] was 70 to 80% in each case. In addition, the Activity result in series [24] is “Toxic”.

Turning to H-WWRRWRRWW-NH2, the viability at 24 h, up to 32 µM in series [22] and in series [23] was 70 to 80% in each case. Moreover, the Activity result in [24] is “Toxic”.
